Reference: ChEMBL document CHEMBL4689842, “EUbOPEN Chemogenomics Library wave 1” (2021)

Test system: Fibroblast
Experiment: Multiplex assay against human fibroblast
Assay type: toxicity, cell-based
Method in brief: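 Cells were classed with CellPathfinder machine-learning gating, first as Hoechst high-intensity objects or normal cells, then (normal cells) as healthy, pyknosed or fragmented nuclei, and finally (pyknosed cells) as mitotic or apoptotic. Staining of live cells at seeding used Hoechst33342, BioTracker Green Microtubule Cytoskeleton Dye, MitoTracker Red and Annexin V Alexa Fluor 680, with imaging on a CQ1 microscope at 37°C and 5% CO2 after compound addition. Tubulin, mitochondrial-mass and membrane-permeability phenotypes are per cents of healthy-nucleus cells.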

[1] = 12 h, 1 µM, compound concentration 1 uM, replicate 1
[2] = 12 h, 1 µM, compound concentration 1 uM, replicate 2
[3] = 12 h, 10 µM, compound concentration 10 uM, replicate 1
[4] = 12 h, 10 µM, compound concentration 10 uM, replicate 2
[5] = 24 h, 1 µM, compound concentration 1 uM, replicate 1
[6] = 24 h, 1 µM, compound concentration 1 uM, replicate 2
[7] = 24 h, 10 µM, compound concentration 10 uM, replicate 1
[8] = 24 h, 10 µM, compound concentration 10 uM, replicate 2
[9] = 48 h, 1 µM, compound concentration 1 uM, replicate 1
[10] = 48 h, 1 µM, compound concentration 1 uM, replicate 2
[11] = 48 h, 10 µM, compound concentration 10 uM, replicate 1
[12] = 48 h, 10 µM, compound concentration 10 uM, replicate 2

SMILES: CCCc1cc(C)[nH]c(=O)c1CNC(=O)c1cc(-c2ccc(N3CCN(C(C)C)CC3)nc2)cc2c1cnn2C(C)C
- Population Apoptotic (%) [1]: 73%
- Population Fragmented Nuclei (%) [1]: 26%
- Population Healthy Nuclei (%) [1]: 41%
- Population Hoechst High Intensity Objects (%) [1]: 22%
- Population Membrane Permeable-Phenotype (%) [1]: 4%
- Population Mitochondria Different-Phenotype (%) [1]: 32%
- Population Mitotic Cells (%) [1]: 26%
- Population Normal (%) [1]: 77%
- Population Pyknosed Nuclei (%) [1]: 31%
- Population Tubulin-Different-Phenotype (%) [1]: 52%
- Total Cell Count [1]: 77
- Population Apoptotic (%) [2]: 20%
- Population Fragmented Nuclei (%) [2]: 19%
- Population Healthy Nuclei (%) [2]: 70%
- Population Hoechst High Intensity Objects (%) [2]: 10%
- Population Membrane Permeable-Phenotype (%) [2]: 8%
- Population Mitochondria Different-Phenotype (%) [2]: 91%
- Population Mitotic Cells (%) [2]: 80%
- Population Normal (%) [2]: 89%
- Population Pyknosed Nuclei (%) [2]: 9%
- Population Tubulin-Different-Phenotype (%) [2]: 94%
- Total Cell Count [2]: 56
- Population Apoptotic (%) [3]: 48%
- Population Fragmented Nuclei (%) [3]: 24%
- Population Healthy Nuclei (%) [3]: 32%
- Population Hoechst High Intensity Objects (%) [3]: 29%
- Population Membrane Permeable-Phenotype (%) [3]: 6%
- Population Mitochondria Different-Phenotype (%) [3]: 21%
- Population Mitotic Cells (%) [3]: 51%
- Population Normal (%) [3]: 70%
- Population Pyknosed Nuclei (%) [3]: 42%
- Population Tubulin-Different-Phenotype (%) [3]: 69%
- Total Cell Count [3]: 143
- Population Apoptotic (%) [4]: 85%
- Population Fragmented Nuclei (%) [4]: 13%
- Population Healthy Nuclei (%) [4]: 47%
- Population Hoechst High Intensity Objects (%) [4]: 5%
- Population Membrane Permeable-Phenotype (%) [4]: 79%
- Population Mitochondria Different-Phenotype (%) [4]: 100%
- Population Mitotic Cells (%) [4]: 14%
- Population Normal (%) [4]: 94%
- Population Pyknosed Nuclei (%) [4]: 38%
- Population Tubulin-Different-Phenotype (%) [4]: 100%
- Total Cell Count [4]: 57
- Population Apoptotic (%) [5]: 31%
- Population Fragmented Nuclei (%) [5]: 30%
- Population Healthy Nuclei (%) [5]: 47%
- Population Hoechst High Intensity Objects (%) [5]: 16%
- Population Membrane Permeable-Phenotype (%) [5]: 11%
- Population Mitochondria Different-Phenotype (%) [5]: 20%
- Population Mitotic Cells (%) [5]: 68%
- Population Normal (%) [5]: 83%
- Population Pyknosed Nuclei (%) [5]: 22%
- Population Tubulin-Different-Phenotype (%) [5]: 85%
- Total Cell Count [5]: 86
- Population Apoptotic (%) [6]: 33%
- Population Fragmented Nuclei (%) [6]: 20%
- Population Healthy Nuclei (%) [6]: 51%
- Population Hoechst High Intensity Objects (%) [6]: 10%
- Population Membrane Permeable-Phenotype (%) [6]: 10%
- Population Mitochondria Different-Phenotype (%) [6]: 78%
- Population Mitotic Cells (%) [6]: 66%
- Population Normal (%) [6]: 90%
- Population Pyknosed Nuclei (%) [6]: 27%
- Population Tubulin-Different-Phenotype (%) [6]: 82%
- Total Cell Count [6]: 53
- Population Apoptotic (%) [7]: 46%
- Population Fragmented Nuclei (%) [7]: 21%
- Population Healthy Nuclei (%) [7]: 43%
- Population Hoechst High Intensity Objects (%) [7]: 25%
- Population Membrane Permeable-Phenotype (%) [7]: 4%
- Population Mitochondria Different-Phenotype (%) [7]: 37%
- Population Mitotic Cells (%) [7]: 53%
- Population Normal (%) [7]: 74%
- Population Pyknosed Nuclei (%) [7]: 35%
- Population Tubulin-Different-Phenotype (%) [7]: 59%
- Total Cell Count [7]: 199
- Population Apoptotic (%) [8]: 91%
- Population Fragmented Nuclei (%) [8]: 8%
- Population Healthy Nuclei (%) [8]: 48%
- Population Hoechst High Intensity Objects (%) [8]: 9%
- Population Membrane Permeable-Phenotype (%) [8]: 85%
- Population Mitochondria Different-Phenotype (%) [8]: 100%
- Population Mitotic Cells (%) [8]: 8%
- Population Normal (%) [8]: 90%
- Population Pyknosed Nuclei (%) [8]: 42%
- Population Tubulin-Different-Phenotype (%) [8]: 100%
- Total Cell Count [8]: 60
- Population Apoptotic (%) [9]: 66%
- Population Healthy Nuclei (%) [9]: 50%
- Population Hoechst High Intensity Objects (%) [9]: 20%
- Population Membrane Permeable-Phenotype (%) [9]: 7%
- Population Mitochondria Different-Phenotype (%) [9]: 23%
- Population Mitotic Cells (%) [9]: 33%
- Population Normal (%) [9]: 79%
- Population Pyknosed Nuclei (%) [9]: 15%
- Population Tubulin-Different-Phenotype (%) [9]: 63%
- Total Cell Count [9]: 96
- Population Apoptotic (%) [10]: 50%
- Population Fragmented Nuclei (%) [10]: 34%
- Population Healthy Nuclei (%) [10]: 63%
- Population Hoechst High Intensity Objects (%) [10]: 10%
- Population Membrane Permeable-Phenotype (%) [10]: 8%
- Population Mitochondria Different-Phenotype (%) [10]: 10%
- Population Mitotic Cells (%) [10]: 50%
- Population Normal (%) [10]: 90%
- Population Pyknosed Nuclei (%) [10]: 1%
- Population Tubulin-Different-Phenotype (%) [10]: 73%
- Total Cell Count [10]: 120
- Population Apoptotic (%) [11]: 77%
- Population Fragmented Nuclei (%) [11]: 34%
- Population Healthy Nuclei (%) [11]: 25%
- Population Hoechst High Intensity Objects (%) [11]: 38%
- Population Membrane Permeable-Phenotype (%) [11]: 5%
- Population Mitochondria Different-Phenotype (%) [11]: 63%
- Population Mitotic Cells (%) [11]: 22%
- Population Normal (%) [11]: 61%
- Population Pyknosed Nuclei (%) [11]: 40%
- Population Tubulin-Different-Phenotype (%) [11]: 68%
- Total Cell Count [11]: 124
- Population Apoptotic (%) [12]: 48%
- Population Fragmented Nuclei (%) [12]: 22%
- Population Healthy Nuclei (%) [12]: 41%
- Population Hoechst High Intensity Objects (%) [12]: 54%
- Population Membrane Permeable-Phenotype (%) [12]: 0%
- Population Mitochondria Different-Phenotype (%) [12]: 42%
- Population Mitotic Cells (%) [12]: 51%
- Population Normal (%) [12]: 45%
- Population Pyknosed Nuclei (%) [12]: 35%
- Population Tubulin-Different-Phenotype (%) [12]: 63%
- Total Cell Count [12]: 202

SMILES: NC(=O)c1ccc2nc(-c3ccc(C4(N)CCC4)cc3)c(-c3ccccc3)n2n1 [BAY-1125976]
- Population Apoptotic (%) [1]: 72%
- Population Fragmented Nuclei (%) [1]: 53%
- Population Healthy Nuclei (%) [1]: 33%
- Population Hoechst High Intensity Objects (%) [1]: 38%
- Population Mitochondria Different-Phenotype (%) [1]: 0%
- Population Mitotic Cells (%) [1]: 27%
- Population Normal (%) [1]: 61%
- Population Pyknosed Nuclei (%) [1]: 13%
- Population Tubulin-Different-Phenotype (%) [1]: 29%
- Total Cell Count [1]: 587
- Population Apoptotic (%) [2]: 87%
- Population Fragmented Nuclei (%) [2]: 56%
- Population Healthy Nuclei (%) [2]: 31%
- Population Hoechst High Intensity Objects (%) [2]: 51%
- Population Mitochondria Different-Phenotype (%) [2]: 15%
- Population Mitotic Cells (%) [2]: 12%
- Population Normal (%) [2]: 48%
- Population Pyknosed Nuclei (%) [2]: 12%
- Population Tubulin-Different-Phenotype (%) [2]: 25%
- Total Cell Count [2]: 131
- Population Apoptotic (%) [3]: 59%
- Population Fragmented Nuclei (%) [3]: 27%
- Population Healthy Nuclei (%) [3]: 51%
- Population Hoechst High Intensity Objects (%) [3]: 13%
- Population Mitochondria Different-Phenotype (%) [3]: 3%
- Population Mitotic Cells (%) [3]: 40%
- Population Normal (%) [3]: 86%
- Population Pyknosed Nuclei (%) [3]: 20%
- Population Tubulin-Different-Phenotype (%) [3]: 2%
- Total Cell Count [3]: 208
- Population Apoptotic (%) [4]: 20%
- Population Fragmented Nuclei (%) [4]: 54%
- Population Healthy Nuclei (%) [4]: 36%
- Population Hoechst High Intensity Objects (%) [4]: 40%
- Population Mitochondria Different-Phenotype (%) [4]: 0%
- Population Mitotic Cells (%) [4]: 80%
- Population Normal (%) [4]: 59%
- Population Pyknosed Nuclei (%) [4]: 10%
- Population Tubulin-Different-Phenotype (%) [4]: 5%
- Total Cell Count [4]: 84
- Population Apoptotic (%) [5]: 78%
- Population Fragmented Nuclei (%) [5]: 53%
- Population Healthy Nuclei (%) [5]: 36%
- Population Hoechst High Intensity Objects (%) [5]: 41%
- Population Mitochondria Different-Phenotype (%) [5]: 2%
- Population Mitotic Cells (%) [5]: 21%
- Population Normal (%) [5]: 58%
- Population Pyknosed Nuclei (%) [5]: 10%
- Population Tubulin-Different-Phenotype (%) [5]: 20%
- Total Cell Count [5]: 564
- Population Apoptotic (%) [6]: 63%
- Population Fragmented Nuclei (%) [6]: 63%
- Population Healthy Nuclei (%) [6]: 22%
- Population Hoechst High Intensity Objects (%) [6]: 39%
- Population Mitochondria Different-Phenotype (%) [6]: 11%
- Population Mitotic Cells (%) [6]: 36%
- Population Normal (%) [6]: 60%
- Population Pyknosed Nuclei (%) [6]: 14%
- Population Tubulin-Different-Phenotype (%) [6]: 47%
- Total Cell Count [6]: 128
- Population Apoptotic (%) [7]: 52%
- Population Fragmented Nuclei (%) [7]: 19%
- Population Healthy Nuclei (%) [7]: 65%
- Population Hoechst High Intensity Objects (%) [7]: 15%
- Population Mitochondria Different-Phenotype (%) [7]: 2%
- Population Mitotic Cells (%) [7]: 48%
- Population Normal (%) [7]: 84%
- Population Pyknosed Nuclei (%) [7]: 15%
- Population Tubulin-Different-Phenotype (%) [7]: 3%
- Total Cell Count [7]: 192
- Population Apoptotic (%) [8]: 28%
- Population Fragmented Nuclei (%) [8]: 45%
- Population Healthy Nuclei (%) [8]: 41%
- Population Hoechst High Intensity Objects (%) [8]: 36%
- Population Mitochondria Different-Phenotype (%) [8]: 4%
- Population Mitotic Cells (%) [8]: 71%
- Population Normal (%) [8]: 63%
- Population Pyknosed Nuclei (%) [8]: 13%
- Population Tubulin-Different-Phenotype (%) [8]: 0%
- Total Cell Count [8]: 80
